In experiment [1] the target is Beta-1 adrenergic receptor (Cavia porcellus, UniProt B0FL73). As to the kind of experiment: Agonistic potency at beta-1 adrenergic receptor for the percent maximal increase in contraction rate of isolated guinea pig atria. The experiment is classed as functional. A digest of the protocol:
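Isolated guinea pig atria, giving percent of maximal rate increase for four individual preparations.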

Experiment [2] addresses Beta-1 adrenergic receptor (Rattus norvegicus) (UniProt P18090). As to the kind of experiment: Binding affinity against beta-1 adrenergic receptor in rat cerebral cortical membranes by displacement of Dihydro-[3H]-alprenolol.
The target in experiment [3] is T1, Adrenergic receptor alpha-2 (Homo sapiens, UniProt P08913+P18825+P18089).
T1 sequence (P08913 whole entry): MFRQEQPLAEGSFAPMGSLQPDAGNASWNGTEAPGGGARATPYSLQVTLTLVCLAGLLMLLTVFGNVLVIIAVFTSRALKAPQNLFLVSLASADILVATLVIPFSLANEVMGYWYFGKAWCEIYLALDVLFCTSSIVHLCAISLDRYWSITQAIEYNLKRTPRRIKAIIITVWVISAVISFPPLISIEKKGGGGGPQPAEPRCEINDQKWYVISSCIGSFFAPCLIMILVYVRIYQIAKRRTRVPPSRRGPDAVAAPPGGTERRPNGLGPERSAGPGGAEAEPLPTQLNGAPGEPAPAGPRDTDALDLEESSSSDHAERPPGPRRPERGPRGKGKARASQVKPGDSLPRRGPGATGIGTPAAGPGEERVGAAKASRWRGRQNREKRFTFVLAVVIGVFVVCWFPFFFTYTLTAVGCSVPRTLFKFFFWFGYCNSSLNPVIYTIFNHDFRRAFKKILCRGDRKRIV
T1 sequence (P18825 whole entry): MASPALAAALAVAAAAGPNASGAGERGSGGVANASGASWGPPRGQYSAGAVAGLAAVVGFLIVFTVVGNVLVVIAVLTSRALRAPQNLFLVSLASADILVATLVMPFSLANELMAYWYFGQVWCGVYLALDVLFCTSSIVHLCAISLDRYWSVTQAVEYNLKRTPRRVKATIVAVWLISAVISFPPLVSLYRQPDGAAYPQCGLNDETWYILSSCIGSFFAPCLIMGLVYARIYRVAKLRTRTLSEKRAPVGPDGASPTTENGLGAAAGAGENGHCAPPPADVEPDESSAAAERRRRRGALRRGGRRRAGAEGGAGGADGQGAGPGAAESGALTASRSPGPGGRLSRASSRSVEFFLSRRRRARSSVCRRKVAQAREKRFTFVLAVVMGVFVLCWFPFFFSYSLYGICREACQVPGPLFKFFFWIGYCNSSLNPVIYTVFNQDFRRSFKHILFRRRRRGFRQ
T1 sequence (P18089 whole entry): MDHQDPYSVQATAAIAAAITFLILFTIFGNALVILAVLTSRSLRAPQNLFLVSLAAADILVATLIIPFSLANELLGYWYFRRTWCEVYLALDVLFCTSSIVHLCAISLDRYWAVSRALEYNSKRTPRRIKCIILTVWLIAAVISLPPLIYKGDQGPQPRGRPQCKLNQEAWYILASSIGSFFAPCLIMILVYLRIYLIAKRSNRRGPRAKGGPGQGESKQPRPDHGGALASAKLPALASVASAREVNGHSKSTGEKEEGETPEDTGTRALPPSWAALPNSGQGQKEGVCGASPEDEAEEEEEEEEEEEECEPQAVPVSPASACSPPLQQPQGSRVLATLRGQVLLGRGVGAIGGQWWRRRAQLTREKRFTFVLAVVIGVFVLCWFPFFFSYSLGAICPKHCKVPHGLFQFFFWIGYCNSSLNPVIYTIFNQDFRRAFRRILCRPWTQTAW
As to the kind of experiment: Binding affinity against alpha-2 adrenergic receptor in guinea pig cerebral cortical membranes by displacement of [3H]clonidine. Particulars: target entry is the homologue from another species. More on the design: species or system Cavia porcellus. The method, boiled down:
(§1)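 Nonspecific binding defined with 10 μM clonidine. Points in triplicate, reported as percent of control; experiment repeated three times.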

Experiment [4] addresses T1, Adrenergic receptor alpha-2. As to the kind of experiment: Agonistic potency at alpha 2-Adrenergic receptor for inhibition of 10 uM forskolin-elicited stimulation of adenylate cyclase in human platelet membranes. In kind it is functional, cell membranes. A digest of the protocol:
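Human platelet membranes (10–15 μg protein/tube) added to medium preincubated 5 min at 37 °C: 0.1 mM [α-32P]ATP, 0.1 mM cAMP, adenosine deaminase, 0.1 mM rolipram, 0.2 mM EGTA, creatine phosphate/kinase, BSA, 1 μM GTP, 10 μM forskolin, 1 mM MgCl2, 50 mM Tris-HCl pH 7.4. Stopped with zinc acetate/Na2CO3. Product is cAMP (pmol/min/mg), triplicate points. Adjusted EC50 is taken from dose-response curves.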

Another experiment has as its target Adrenergic receptor beta (Rattus norvegicus, UniProt P18090+P10608+P26255). As to the kind of experiment: Agonistic potency at beta adrenergic receptor for the stimulation of accumulation of cyclic AMP in cultured C6 glioma cells. The experiment is classed as functional, cell-based. A digest of the protocol:
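C6 glioma cells subcultured the day before and washed in HEPES-buffered saline (pH 7.4). Preincubated 10 min with 30 μM rolipram, then agonist for 10 min. Stopped with 0.1 M HCl. cAMP measured by commercial kit. Adjusted EC50 is taken from dose-response curves.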

The target of experiment [5] is T1, Adrenergic receptor alpha-2. As to the kind of experiment: Binding affinity against alpha 2-Adrenergic receptor in guinea pig cerebral cortical membranes by displacement of [3H]clonidine. The arrangement: species or system Cavia porcellus. Particulars: target entry is the homologue from another species. The method, boiled down: as §1
(In general: Displacement assays read how much labelled ligand stays bound in the presence of the test substance.)

Drawing on ChEMBL document CHEMBL1123982, “Syntheses and adrenergic activities of ring-fluorinated epinephrines” (J Med Chem, 1988), this text covers EC50 and Ki for 4 molecules.

Beta-1 adrenergic receptor, sequence (B0FL73 whole entry): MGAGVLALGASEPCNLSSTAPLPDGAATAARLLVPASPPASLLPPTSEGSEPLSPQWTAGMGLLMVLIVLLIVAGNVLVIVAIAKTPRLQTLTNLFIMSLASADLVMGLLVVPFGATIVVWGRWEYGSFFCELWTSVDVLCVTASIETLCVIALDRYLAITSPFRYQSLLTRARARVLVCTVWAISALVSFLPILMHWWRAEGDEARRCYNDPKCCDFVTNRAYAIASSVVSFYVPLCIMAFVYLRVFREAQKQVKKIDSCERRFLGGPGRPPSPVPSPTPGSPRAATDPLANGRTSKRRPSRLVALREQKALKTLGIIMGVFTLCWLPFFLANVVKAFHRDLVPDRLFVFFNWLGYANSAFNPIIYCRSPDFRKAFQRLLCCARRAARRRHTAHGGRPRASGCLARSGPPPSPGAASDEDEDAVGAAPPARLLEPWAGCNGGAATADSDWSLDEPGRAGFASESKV
Beta-1 adrenergic receptor (Rattus norvegicus), sequence (P18090 whole entry, looked up): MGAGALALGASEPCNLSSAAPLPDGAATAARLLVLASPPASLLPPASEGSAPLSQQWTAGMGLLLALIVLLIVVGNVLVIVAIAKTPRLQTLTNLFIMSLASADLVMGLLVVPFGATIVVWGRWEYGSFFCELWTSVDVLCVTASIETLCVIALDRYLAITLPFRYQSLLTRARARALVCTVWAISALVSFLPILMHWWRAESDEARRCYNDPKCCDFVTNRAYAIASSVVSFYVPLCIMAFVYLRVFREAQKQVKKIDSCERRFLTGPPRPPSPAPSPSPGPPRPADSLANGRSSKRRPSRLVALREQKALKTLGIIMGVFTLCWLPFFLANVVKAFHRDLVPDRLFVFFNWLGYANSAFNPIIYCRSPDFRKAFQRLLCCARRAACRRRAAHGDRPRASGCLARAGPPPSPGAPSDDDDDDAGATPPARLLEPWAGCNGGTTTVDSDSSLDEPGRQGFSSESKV

In turn, `CNC[C@H](O)c1ccc(O)c(O)c1` [EPINEPHRINE] displayed an EC50 in experiment [1] of 260 nM. In experiment [2], this molecule came in with a Ki of 3000 nM.
In experiment [3], `CNCC(O)c1ccc(O)c(O)c1F` (stereo not given) showed a Ki of 66 nM. This molecule displayed an EC50 in experiment [4] of over 5000 nM.
With `CNCC(O)c1cc(O)c(O)cc1F` (stereo not given), the EC50 in experiment [1] was over 1500 nM; on Adrenergic receptor beta it was over 1500 nM; in experiment [4] it was 100 nM. Besides, the Ki amounted to 63000 nM in experiment [2] and 9 nM in experiment [5].
`NCC(O)c1ccc(O)c(O)c1F` (stereo not given) returned a Ki in experiment [5] of 700 nM. That is a sub-micromolar value.

The term EC50 denotes the concentration needed to bring the measured effect to its halfway point. Read a low EC50 as a more potent agent. The term Ki denotes a measure of affinity in units of concentration, obtained from inhibition or displacement. Low values mean tighter binding, high ones weaker binding.
